Source: PubChem BioAssay (Sanford-Burnham Center for Chemical Genomics)
Compounds with a hit are over-represented: about 3.3% of the library has one in this group of screens.
SENP1 inh = blocks the human SENP1 SUMO protease catalytic domain. AID 624204. hit rate 0.21% among 360,000. Q9P0U3. inhibition, % at 10 µM. recombinant SENP1 catalytic domain, CyPet-SUMO1-YPet FRET cleavage;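 active = inhibition at least 30% at 10 µM, raw YFP signal under a set limit, fluorescence ratio 0.5 to 1.5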;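 also: 0% = enzyme with DMSO and 100% = no enzyme wells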
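Test system: human SENP1 catalytic domain; medium: Tris pH 8 buffer plus EDTA, NaCl, BME, BSA, NP40, catalase; incubation: 50 min reaction at room temperature; technique: FRET, CFP and YFP emission; controls: no-enzyme low control and enzyme-plus-DMSO high control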
SENP8 block-1 = blocks human SENP8 cleavage of Nedd8 substrate | Q96LD8 | recombinant SENP8, Nedd8 substrate fluorescence | inhibition, % at 20 µM | hit rate 0.64% among 360,000; in the data active = inhibition mostly above about 40%, no sharp cut-off; inactive = mostly below about 27%
Target sequence (Q96LD8 whole entry, looked up): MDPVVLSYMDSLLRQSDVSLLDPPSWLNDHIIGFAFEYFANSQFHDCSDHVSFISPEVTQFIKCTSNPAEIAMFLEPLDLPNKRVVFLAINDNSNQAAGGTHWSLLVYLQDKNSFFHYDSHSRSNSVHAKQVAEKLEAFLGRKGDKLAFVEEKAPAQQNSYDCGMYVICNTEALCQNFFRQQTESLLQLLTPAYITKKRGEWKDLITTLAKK
NRP1-CendR mod = modulators of CendR peptide binding to human neuropilin-1; FAM-RPARPAR peptide binding to NRP-1, fluorescence polarization; hit rate 0.85% among 360,000; inhibition, % at 25 µM; AID 602438;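 active = inhibition or corrected inhibition above about 18%, plus a signal ratio from 0.5 to 1.5, limit read from the data, passing the limit was not always enough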
SENP6 inh = inhibitors of human SENP6 protease; Q9GZR1; Recombinant SENP6 catalytic domain, aminoluciferin luminescence; inhibition, % at 10 µM; hit rate 1.8% among 330,000;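 active = inhibition above about 50% at the single tested dose, limit read from the data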;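 also: plate controls were DMSO wells with enzyme for no effect and DMSO wells lacking enzyme for full effect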
SENP8 block-2 = blocks the human protease SENP8; hit rate 1.2% among 330,000; inhibition, % at 10 µM; AID 2540; purified SENP8, Z-RLRGG-aminoluciferin cleavage, luminescence; in the data active = inhibition above about 50%
SENP7 block = SENP7 protease inhibition | recombinant SENP7, Z-RLRGG-aminoluciferin luminescence, 40 min | inhibition, % at 5 µM | hit rate 1.5% among 330,000;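 active = inhibition above about 50% at the single test dose, limit read from the data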;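 also: plate controls were DMSO with enzyme for no effect and no enzyme buffer wells for full effect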
Target sequence (Q9BQF6 706-1050 limits assumed): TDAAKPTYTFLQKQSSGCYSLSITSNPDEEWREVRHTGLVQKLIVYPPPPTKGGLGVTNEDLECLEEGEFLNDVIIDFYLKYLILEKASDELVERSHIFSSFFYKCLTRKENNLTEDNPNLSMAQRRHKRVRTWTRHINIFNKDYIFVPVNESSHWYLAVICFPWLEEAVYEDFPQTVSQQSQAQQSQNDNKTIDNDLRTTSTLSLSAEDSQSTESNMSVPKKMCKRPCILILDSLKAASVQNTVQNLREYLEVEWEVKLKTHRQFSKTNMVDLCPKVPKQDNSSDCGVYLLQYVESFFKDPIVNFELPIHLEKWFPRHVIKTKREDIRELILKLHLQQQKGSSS
SENP8 conf = confirmation of human SENP8 protease inhibitors; inhibition, % at 25 µM; AID 624319; shares compounds with SENP8 block-1; purified SENP8, Nedd8-AMC/pro-Nedd8 cleavage fluorescence, 30 min; hit rate 15% among 1,400; in the data active = inhibition mostly above about 39%, no sharp cut-off; inactive = mostly below about 34%
* marks the source's active call; other numbers are inactive results; . = not tested or not shown.

SMILES	SENP1 inh	SENP8 block-1	NRP1-CendR mod	SENP6 inh	SENP8 block-2	SENP7 block	SENP8 conf
C=CCc1ccc(OC)c(OC)c1	5.8	51.9*	-3.7	-6.5	1.3	-5.3	14.8
CC1C(=O)Nc2ccccc2N1C(=O)C1CC1 (configuration not stated)	-0.2	37.5	8.4	6.8	4.8	4.1	.
O=c1c2ccccc2c(C=NCCc2ccccc2)c(O)n1Cc1ccccc1	1.3	46.6*	-7.8	5.6	26.0	21.2	50.6*
CN(N=Cc1ccccc1)C(=S)Nc1ccccc1	-0.2	43.4*	-1.2	.	.	.	19.4
Nc1ccc2ncccc2c1	0.8	-208.0	-0.1	43.0	36.8	9.4	.
Cc1cc(NC(=O)CSc2nnc(C3COc4ccccc4O3)n2N)no1 (configuration not stated)	2.5	42.7*	-4.3	-12.7	-0.6	12.7	8.8
CC1=C(C)C(=O)N(c2ccccn2)C1=O	2.5	10.2	-5.2	-29.0	-14.7	-9.1	.
Cc1ccc2oc(-c3cccc(NC(=S)NC(=O)c4cccs4)c3)nc2c1	0.9	-230.1	-23.8	44.5	5.6	11.4	.
C=CCn1c(C)cc(C(=O)CSc2nnc(NC(C)C)s2)c1C	2.0	44.0*	2.6	10.6	1.9	3.8	7.4
COc1ccc(-c2ccc(C(c3c(C)[nH][nH]c3=O)c3c(C)[nH][nH]c3=O)o2)c([N+](=O)[O-])c1	-0.2	37.6*	8.6	13.2	20.5	10.5	30.9
Cc1ccc(NC(=O)c2ccc(N3CCOCC3)c([N+](=O)[O-])c2)cc1S(=O)(=O)N1CCOCC1	1.8	43.6*	-13.2	-3.0	-3.4	7.1	29.8
Nc1ccc2nc(-c3ccccc3)c(-c3ccccc3)nc2c1	-32.4	-221.4	40.2	21.3	1.1	11.5	.
CC(C)CC(N)c1csc(Nc2cc(Oc3ccccc3)ncn2)n1 (configuration not stated)	-4.1	1.7	-2.3	.	.	.	.
CCN(CC(=O)Nc1c(F)cccc1F)C(=O)c1ccc(OC)c(S(=O)(=O)NC2CCCC2)c1	1.2	12.8	-12.9	.	.	.	.
Cc1cc(=O)n2[nH]c(-c3ccccc3)cc2n1	0.0	-73.9	6.1	12.0	-12.3	5.9	.
CCN(CC)S(=O)(=O)c1ccc2c(c1)nc(SCC(=O)NC1CC1)n2-c1ccccc1OC	0.1	43.1*	13.8	-9.3	3.8	1.9	25.8
COC/C=C/C1=CC2=CC(=O)C(C)(OC(=O)c3cnc4ccccc4n3)C(=O)C2=CN1C1CC1 (configuration not stated)	-20.0	52.3*	-19.8	19.9	-4.0	3.6	52.5*
CN(C)CCN(C)C1CN(Cc2ccccc2)S(=O)(=O)C1 (configuration not stated)	0.7	24.4	10.5	.	.	.	.
CCOC(=O)c1sc2ncn(CC(=O)Nc3cc(C)on3)c(=O)c2c1C	-9.8	-63.6	-41.8	5.2	11.0	-11.1	.
O=C(COC(=O)/C=C/c1ccc(F)cc1)NC1CCS(=O)(=O)C1 (configuration not stated)	1.2	-7.5	-3.4	-3.4	-6.1	-4.0	.
COc1ccc(CCN2CC34C=CC(O3)C(C(=O)NCc3ccccc3Cl)C4C2=O)cc1OC (configuration not stated)	-0.5	46.8*	21.7	4.1	2.0	4.8	15.6
CC(=O)c1cccc(NC(=O)C2CCCN2S(=O)(=O)c2cccs2)c1 (configuration not stated)	0.6	41.0*	-8.9	.	.	.	17.2
C=C1CC(Cn2cc(Br)c(=O)[nH]c2=O)(c2ccc(-c3ccccc3)cc2)OC1=O (configuration not stated)	0.8	5.2	2.9	.	.	.	.
COc1ccc(NC(=O)c2cc(C3CCCCN3C(=O)c3ccc(Cl)cc3)on2)c(C)c1 (configuration not stated)	1.2	3.2	-2.4	.	.	.	.
CC[C@@H]1C/C=C\Cc2ccccc2[C@H](C(=O)C[C@@H](O)CC(C)=O)OC1=O	2.1	18.5	4.6	-13.7	-7.4	-7.9	.
SMILES	SENP1 inh	SENP8 block-1	NRP1-CendR mod	SENP6 inh	SENP8 block-2	SENP7 block	SENP8 conf
O=C(NC(CO)(CO)CO)[C@@H]1CCCN1S(=O)(=O)c1cccc2cccnc12	2.4	1.8	9.8	-2.7	-0.8	-1.0	.
CSCC[C@H](NC(=O)N1C[C@H]2C[C@@H](C1)c1cccc(=O)n1C2)C(=O)Nc1ccc(NC(C)=O)cc1	2.1	46.5*	1.3	-4.0	-5.6	0.9	8.9
CCOc1ccc(S(=O)(=O)NCCC(=O)NCC(c2ccc(OC)cc2)N2CCCC2)cc1 (configuration not stated)	-8.7	-58.3	3.2	-1.9	-6.5	-1.4	.
COC(=O)c1sc(NC(=O)c2ccco2)nc1C	1.5	-27.9	3.1	39.3	21.9	28.0	.
C=CC(C)(O)CCC=C(C)C (configuration not stated)	1.0	40.6*	16.9	-1.6	8.2	-5.8	16.8
CSc1nnc(C)c(/C=C/NOCc2cccc(F)c2)n1	-1.1	39.5*	6.8	19.5	3.0	2.3	57.4*
CCn1c(SCC(=O)N(C)c2c(N)n(Cc3ccccc3)c(=O)[nH]c2=O)nnc1-c1cccs1	0.2	2.2	6.2	.	.	.	.
O=C(COc1ccccc1)Nc1ccc(-c2nnc(-c3ccco3)o2)cc1	-1.8	-453.4	-25.9	1.9	-16.4	-15.2	.
COc1cccc(NC(=S)NN=C2CCC(C(C)(C)C)CC2)c1 (configuration not stated)	2.5	47.2*	11.3	6.7	-4.3	-9.8	10.3
Cc1cccc(C)c1NC(=O)c1ccc([N+](=O)[O-])s1	-2.3	29.3*	14.7	42.0	1.5	-6.9	9.7
COC(=O)c1ccc(NC(=O)C2CCCN2S(=O)(=O)c2ccc(OC)cc2)cc1 (configuration not stated)	1.9	40.8*	14.9	-4.4	4.1	1.5	15.6
COc1ccc(OC)c(C(=O)c2coc3ccc(O)cc23)c1	-0.5	4.9	-6.0	6.9	-1.5	2.7	.
CN(Cc1ccccc1)C(=O)c1csc([C@@H]2O[C@H](CO)[C@H](O)[C@H](O)[C@H]2O)n1	1.3	30.2	-1.3	.	.	.	.
CSc1cc(C)n(-c2ccc(Cl)cc2)c(=S)c1C(C)=O	2.2	41.9*	7.9	9.8	4.1	1.5	14.8
Cc1cc(NC(=O)CCC(=O)N(Cc2ccco2)C(C(=O)NC2CCCC2)c2ccccc2C)no1 (configuration not stated)	-3.9	59.8*	6.4	-17.8	-5.0	-5.1	27.3
C/C(=C\C(=O)c1cccnc1)Nc1ccc(O)cc1	3.8	83.7*	-3.4	-6.7	1.0	11.1	16.0
CCN1C(=O)/C(=C\C=C2/C=CC=CN2CC)SC1=S	7.5	28.9	-182.1	6.0	-0.3	6.7	.
